Measurements pooled from the literature.
Protocols differ between the studies behind these lines.
Target: Casein kinase I isoform gamma-1 (CSNK1G1, Homo sapiens, UniProt Q9HCP0)

Compound	test	conditions	measurement	result
CO[C@@H]1[C@H](N(C)C(=O)c2ccccc2)C[C@H]2O[C@]1(C)n1c3ccccc3c3c4c(c5c6ccccc6n2c5c31)C(=O)NC4	enzyme activity, inhibitor	1 µM	inhibition	0%
CC(C)S(=O)(=O)c1ccc2nccc(Nc3ccc4sc(C5CCCC5)nc4c3)c2c1	enzyme activity, inhibitor	1 µM	activity vs control	96%
Cc1cc(O)c(-c2ccc([C@@H](C)CN(C)C)cc2)c2c1[nH]c(=O)c1sccc12	enzyme activity, inhibitor	0.1 µM	inhibition	-2.19%
C1=C/COCc2cc(ccc2OCCN2CCCC2)Nc2nccc(n2)-c2cccc(c2)COC/1	cell-free assay	0.1 µM	remaining signal	72%
C=CC(=O)N1CCC[C@@H](n2nc(-c3ccc(Oc4ccccc4)cc3)c3c(N)ncnc32)C1	enzyme activity, inhibitor	1 µM	inhibition	7%
C[C@H]1CC[C@H](n2c3cnccc3c3cnc(Nc4ccc5c(n4)CCN(C(=O)CO)C5)nc32)CC1	cell-free assay	1 µM	remaining signal	100%
CCCCC(=O)Nc1ccc(-c2ccc3ncn(CCC)c(=O)c3c2)cn1	binding, competition with immobilised ligand	0.5 µM	remaining binding	100%
C#Cc1cc(-c2cc(Nc3nc(N[C@@H](C)c4ccc(F)cn4)ncc3Cl)n[nH]2)ccc1C=O	enzyme activity, inhibitor	0.2 µM	inhibition	4.78%
CN1CCN(C(=O)c2ccc(NC(=O)Nc3ccc(N(C)c4ccnc(Nc5ccc(CS(C)(=O)=O)cc5)n4)cc3)cc2)CC1	binding	1 µM	remaining binding	100%
